≈ marks a conversion by molar mass, not a printed value.
Assays:
[1] = Cytotoxicity against african green monkey Vero cells after 72 hrs by alamar blue assay; type: cell-based; settings: chlorocebus sabaeus, read-out: LD50
How it was run: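 Vero cells grown in phenol-free L15 medium with glutamine, penicillin-streptomycin and 10% bovine calf serum at 37°C. Compounds tested by microplate dilution for 72 h at 37°C. alamarBlue then added and plates incubated overnight at 37°C. Drug LD50 determined.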

[2] = test system: Mycobacterium tuberculosis; experiment: Antimicrobial activity against Mycobacterium tuberculosis H37Rv after 9 to 12 days by CLSI microbroth dilution technique; type: functional
How it was run: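 M. tuberculosis H37Rv grown in Middlebrook 7H9 with 10% OADC to OD600 0.4–0.6, frozen in aliquots of known CFU/mL. Compounds serially diluted in DMSO, added to 7H9 medium; 2×10^4 bacteria per well. Incubated at 37 °C for […]. MIC90 read visually as concentration inhibiting 90% of growth. Isoniazid control run in each experiment.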

[3] = Therapeutic index, CC50 for african green monkey Vero cells to MIC for Mycobacterium tuberculosis H37Rv; type: cell-based
Mus musculus = experiment: Toxicity in mouse assessed as death at 50 to 100 mg/kg; type: organism-based; parameters: dose 50-100 mg/kg; settings: in vivo

| Compound | CC50 at 72 h [1] | MIC [2] | selectivity ratio [3] | Activity (Mus musculus) |
| --- | --- | --- | --- | --- |
| Cc1cccc(C)c1OC[C@H](O)CN1CCC(O)(c2ccc(Cl)c(C(F)(F)F)c2)CC1 | 19.3 µg/mL (≈ 42.1 µM) | 5.9 µg/mL (≈ 12.9 µM) | 3.3 | – |
| O[C@@H](COc1ccc(Cl)cc1)CN1CCC(O)(c2ccccc2)CC1 | – | 100 µg/mL (≈ 276 µM) | – | – |
| O[C@@H](COc1ccccc1)CN1CCC(O)(c2ccc(Cl)c(C(F)(F)F)c2)CC1 | 27.7 µg/mL (≈ 64.4 µM) | 18.8 µg/mL (≈ 43.7 µM) | 1.5 | – |
| O[C@@H](COc1ccc(Cl)cc1)CN1CCC(O)(c2ccc(Cl)cc2)CC1 | – | 25 µg/mL (≈ 63.1 µM) | – | – |
| N#CC1(c2ccccc2)CCN(C[C@@H](O)COc2ccc(Cl)cc2)CC1 | – | 25 µg/mL (≈ 67.4 µM) | – | – |
| O[C@@H](COc1ccc(C(F)(F)F)cc1)CN1CCC(O)(c2ccc(Cl)c(C(F)(F)F)c2)CC1 | 18.3 µg/mL (≈ 36.8 µM) | 5.2 µg/mL (≈ 10.4 µM) | 3.5 | – |
| O[C@H](COc1ccc(Cl)c(Cl)c1)CN1CCC(O)(c2ccc(Cl)c(C(F)(F)F)c2)CC1 | 18.7 µg/mL (≈ 37.5 µM) | 7.3 µg/mL (≈ 14.6 µM) | 2.6 | – |
| O[C@@H](COc1ccc(F)cc1)CN1CCC(O)(c2ccc(Cl)c(C(F)(F)F)c2)CC1 | 20.8 µg/mL (≈ 46.4 µM) | 10.4 µg/mL (≈ 23.2 µM) | 2 | – |
| O[C@H](CSc1ccccc1)CN1CCC(O)(c2ccc(Cl)c(C(F)(F)F)c2)CC1 | 35.7 µg/mL (≈ 80.1 µM) | 5.2 µg/mL (≈ 11.7 µM) | 6.8 | – |
| O[C@H](COc1ccc(F)cc1)CN1CCC(O)(c2ccc(Cl)c(C(F)(F)F)c2)CC1 | 25.8 µg/mL (≈ 57.6 µM) | 3.9 µg/mL (≈ 8.71 µM) | 6.6 | – |
| O[C@@H](CSc1ccccc1)CN1CCC(O)(c2ccc(Cl)c(C(F)(F)F)c2)CC1 | 37.1 µg/mL (≈ 83.2 µM) | 8.3 µg/mL (≈ 18.6 µM) | 4.4 | – |
| O[C@@H](COc1ccc(Cl)cc1)CN1CCC(O)(c2cccc(C(F)(F)F)c2)CC1 | – | 25 µg/mL (≈ 58.2 µM) | – | – |
| OC(COc1ccc(Cl)cc1)CN1CCC(O)(c2ccc(Cl)c(C(F)(F)F)c2)CC1 (racemic) | 17.9 µg/mL (≈ 38.6 µM) | 1.5 µg/mL (≈ 3.23 µM) | 11.9 | – |
| O[C@H](COc1ccc(Cl)cc1)CN1CCC(O)(c2ccc(Cl)c(C(F)(F)F)c2)CC1 | 17.9 µg/mL (≈ 38.6 µM) | 3.8 µg/mL (≈ 8.18 µM) | 4.7 | – |
| O[C@H](COc1ccc(OC(F)(F)F)cc1)CN1CCC(O)(c2ccc(Cl)c(C(F)(F)F)c2)CC1 | 17.6 µg/mL (≈ 34.3 µM) | 7.3 µg/mL (≈ 14.2 µM) | 2.4 | – |
| O[C@H](COc1ccc(C(F)(F)F)cc1)CN1CCC(O)(c2ccc(Cl)c(C(F)(F)F)c2)CC1 | 18.7 µg/mL (≈ 37.6 µM) | 1.7 µg/mL (≈ 3.41 µM) | 11 | – |
| O[C@@H](COc1ccc(Cl)c(Cl)c1)CN1CCC(O)(c2ccc(Cl)c(C(F)(F)F)c2)CC1 | 18 µg/mL (≈ 36.1 µM) | 3.1 µg/mL (≈ 6.22 µM) | 5.8 | – |
| OC(COc1ccccc1)CN1CCC(O)(c2ccc(Cl)c(C(F)(F)F)c2)CC1 (racemic) | 19.5 µg/mL (≈ 45.4 µM) | 10.4 µg/mL (≈ 24.2 µM) | 1.9 | – |
| O[C@H](COc1ccccc1)CN1CCC(O)(c2ccc(Cl)c(C(F)(F)F)c2)CC1 | 34.9 µg/mL (≈ 81.2 µM) | 8.3 µg/mL (≈ 19.3 µM) | 4.2 | – |
| O[C@@H](COc1ccc(Cl)cc1)CN1CCC(O)(c2ccc(Cl)c(C(F)(F)F)c2)CC1 | 18.2 µg/mL (≈ 39.2 µM) | 1.4 µg/mL (≈ 3.02 µM) | 13.3 | Toxic |
| O[C@@H](COc1ccc(OC(F)(F)F)cc1)CN1CCC(O)(c2ccc(Cl)c(C(F)(F)F)c2)CC1 | 17.7 µg/mL (≈ 34.4 µM) | 3.6 µg/mL (≈ 7.01 µM) | 4.9 | – |
| Cc1cccc(C)c1OC[C@@H](O)CN1CCC(O)(c2ccc(Cl)c(C(F)(F)F)c2)CC1 | 19 µg/mL (≈ 41.5 µM) | 4.7 µg/mL (≈ 10.3 µM) | 4.1 | – |
| O[C@@H](COc1ccc(Cl)cc1)CN1CC=C(c2ccc(Cl)cc2)CC1 | – | > 200 µg/mL | – | – |
